Measured values pooled from the literature.
Protocols differ between the studies behind these lines.
Target: Tyrosine-protein kinase receptor TYRO3 (TYRO3, Homo sapiens, UniProt Q06418)

`Cn1c2c(c3ccc(Cl)c(Cl)c31)C(C#N)C1(CCNCC1)NC2=O` (racemic) gave a ΔTm of -0.4 °C (thermal stability; DSF; 10 µM).
The remaining binding of `CCCOc1ccc([C@H]2[C@H](C(=O)O)[C@@H](c3ccc4c(c3)OCO4)CN2CC(=O)Nc2c(CC)cccc2CC)cc1` is reported as 100% (cell-free assay; competition with immobilised ligand; 1 µM).
For `Cc1ccc(C(=O)Nc2ccc(CN3CCN(C)CC3)c(C(F)(F)F)c2)cc1C#Cc1cnc2cccnn12`, the remaining signal was 73% (cell-free assay; 23.5 nM).
With `O=C(Nc1cnn(-c2csc(C(=O)NC3COC3)c2)c1)Nc1c(F)cccc1Cl` the remaining activity was 68.4% (enzyme activity; inhibitor; 5 µM).
`Cc1c[nH]c2nccc(Oc3c(F)cc(Nc4cc(Cl)nc(N)n4)cc3F)c12` has a remaining binding of 100% (cell-free assay; competition with immobilised ligand; 0.1 µM).
The ΔTm of `Cn1c2c(c3ccc(Cl)c(Cl)c31)C(C#N)C(C)(C)NC2=O` (centres unmarked) is reported as 0.5 °C (thermal stability; DSF; 10 µM).
The inhibition of `COc1cc2ncnc(Nc3ccc(Oc4ccccc4)cc3C)c2cc1OC` is reported as 70% (enzyme activity; inhibitor; 1 µM).
`CCCS(=O)(=O)Nc1ccc(F)c(C(=O)c2c[nH]c3ncc(-c4ccc(Cl)cc4)cc23)c1F` gave an inhibition of less than 10% (enzyme activity; inhibitor; 1 µM).
The remaining activity of `CCN(CC)c1ccc(C2=NNC(=O)CC2C)cc1[N+](=O)[O-]` (centres unmarked) is reported as 95% (enzyme activity; inhibitor; 10 µM).
`Cn1c2c(Cl)c(Cl)ccc2c2cn[nH]c(=O)c21` gave a ΔTm of 1 °C (thermal stability; DSF; 10 µM).
`C=CC(=O)Nc1cc(Nc2nccc(Nc3cc(Cl)c(F)cc3C(C)(C)O)n2)c(OC)cc1N1CC[C@@H](N(C)C)C1` has an inhibition of 5% (enzyme activity; inhibitor; 1 µM).
For `Cc1nc(N2CC[C@@H](O)C2)ncc1-c1cc(C(F)(F)F)cc2[nH]ncc12`, the remaining binding was 66% (cell-free assay; competition with immobilised ligand; 1 µM).
For `Cc1sc(C(=O)NC2COC2)cc1-n1cc(NC(=O)Nc2c(F)cccc2Cl)cn1`, the remaining activity was 98.8% (enzyme activity; inhibitor; 10 µM).
`COCCOc1nc(-c2ccc(Cl)nc2)nc2c1CN(C(=O)c1ncn3ccccc13)CC2` has a remaining binding of 100% (cell-free assay; competition with immobilised ligand; 0.1 µM).
`CCOc1cc(-c2nncn2C)ccc1Nc1ncc2cc(C)nc(NCC(C)(C)C)c2n1` gave an inhibition of 19% (enzyme activity; inhibitor; FRET; 1 µM).
`CCCOc1ccc(OC)c(F)c1C(=O)c1ccc(C(=O)N[C@@H]2CNC[C@H]2NC(=O)c2ccc3[nH]ncc3c2)cc1` has a remaining activity of 51% (enzyme activity; inhibitor; 10 µM).
`Cc1ccc(Nc2nccc(N(C)c3ccc4c(C)n(C)nc4c3)n2)cc1S(N)(=O)=O` gave an inhibition of 55% (cell-free assay; 10 µM).
`COc1cc(Cl)c(C(=O)N[C@@H](CN[C@H]2CC[C@@H](N)CC2)Cc2ccc(C#N)cc2)cc1-c1ccc(CN[C@H](C)c2ccc(C)cc2)o1` has a remaining activity of 85% (enzyme activity; inhibitor; 1 µM).
For `Cn1c2c(c3ccccc31)C(C#N)C(C)(C)NC2=O` (centres unmarked), the ΔTm was -0.1 °C (thermal stability; DSF; 10 µM).
`CCN(CC)CCNC(=O)c1c(C)[nH]c(/C=C2\C(=O)Nc3ccc(F)cc32)c1C` has an inhibition of 95% (cell-free assay; 10 µM).
`CCC(=O)N[C@H]1CC[C@@H](C(=O)N(C)c2ccc(-c3nc4ccccc4o3)cc2)C1` gave a remaining binding of 92% (cell-free assay; competition with immobilised ligand; 1 µM).
`CC(C)c1ccc(NC(=O)c2cccs2)c(-c2nc3ccccc3[nH]c2=O)c1` has an activity vs control of 103% (enzyme activity; inhibitor; 1 µM).
`CCS(=O)(=O)c1cc2cc(C[C@@](O)(CC(C)(C)c3ccc(F)cc3C(N)=O)C(F)(F)F)[nH]c2cn1` has a remaining binding of 92% (cell-free assay; competition with immobilised ligand; 1 µM).
With `CNC(=O)c1cc(Oc2ccc(NC(=O)Nc3ccc(Cl)c(C(F)(F)F)c3)cc2)ccn1` the remaining signal was 91.7% (cell-free assay; 0.5 µM).
With `CC(C)(C)c1nc2c(s1)c1nc(N)ncc1c1ccc(NS(=O)(=O)c3c(F)cccc3F)c(F)c12` the remaining activity was 91% (enzyme activity; inhibitor; radiometric; 1 µM).
`COc1cccc(CNC(=O)c2nc3scc(COCc4ccc(C(=O)O)cc4)c3c(=O)[nH]2)c1` has a remaining binding of 100% (cell-free assay; competition with immobilised ligand; 1 µM).
`CC(C)(O)[C@H]1CC[C@H](Nc2ccc3ncc(-c4cccc(C(F)(F)F)c4)n3n2)CC1` has a remaining activity of 22.3% (enzyme activity; inhibitor; 1 µM).
`O=C(O)c1cc(-c2ccc(C3CCNCC3)cc2)c2ccc(-c3ccc(C(F)(F)F)cc3)cc2c1` gave a remaining binding of 100% (cell-free assay; competition with immobilised ligand; 1 µM).
With `Oc1cccc(-c2nc(N3CCOCC3)c3oc4ncccc4c3n2)c1` the remaining signal was 102% (cell-free assay; 0.5 µM).
